Data as given in ChEMBL document CHEMBL2407075, “Sulphonamido-quinoxalines: search for anticancer agent” (Eur J Med Chem, 2013).

Assays:
[1] = Oral bioavailability in human; assay type: ADME, organism-based; settings: in silico prediction
[2] = system: T47D; assay: Growth inhibition of human T47D cells at 10 uM after 48 hrs by sulforhodamine B assay; assay type: functional; settings: read-out: GI
In short: (§1)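 Single-dose screen at 10 µM across the NCI 60 panel. Cells in RPMI 1640 with 5% FBS and 2 mM L-glutamine, plated at 5000–40,000/well and preincubated 24 h at 37 °C, 5% CO2. Drug in DMSO, 48 h exposure. Fixed with TCA, stained with SRB, A515 read. Percent growth is taken relative to untreated control, and inhibition is 100 minus growth.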

[3] = system: UO-31; assay: Growth inhibition of human UO31 cells at 10 uM after 48 hrs by sulforhodamine B assay; assay type: functional; settings: UO-31, 48 h, read-out: GI; in short: as §1
[4] = system: SN12C; assay: Growth inhibition of human SN12C cells at 10 uM after 48 hrs by sulforhodamine B assay; assay type: functional; settings: read-out: GI; in short: as §1
[5] = system: CAKI-1; assay: Growth inhibition of human CAKI-1 cells at 10 uM after 48 hrs by sulforhodamine B assay; assay type: functional; settings: CAKI-1, 48 h, read-out: GI
In short: (§2)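 Single-dose NCI-60 prescreen at 10 µM for 48 h at 37 °C and 5% CO2, using cells grown in RPMI 1640 with 5% FBS and 2 mM glutamine. Protein was measured by SRB after TCA fixation: 10% final for adherent lines, 16% for suspension lines. Absorbance was read at 515 nm. Percent growth inhibition was obtained by subtracting percent growth from 100.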

[6] = system: ACHN; assay: Growth inhibition of human ACHN cells at 10 uM after 48 hrs by sulforhodamine B assay; assay type: functional; settings: read-out: GI; in short: as §2
[7] = system: SK-OV-3; assay: Growth inhibition of human SKOV3 cells at 10 uM after 48 hrs by sulforhodamine B assay; assay type: functional; settings: SK-OV-3, 48 h, read-out: GI; in short: as §1
[8] = system: 786-0; assay: Growth inhibition of human 786-0 cells at 10 uM after 48 hrs by sulforhodamine B assay; assay type: functional; settings: 786-0, 48 h, read-out: GI; in short: as §2
[9] = Growth inhibition of human NCI-ADR-RES cells at 10 uM after 48 hrs by sulforhodamine B assay; assay type: functional; settings: read-out: GI; in short: as §1
[10] = system: OVCAR-4; assay: Growth inhibition of human OVCAR4 cells at 10 uM after 48 hrs by sulforhodamine B assay; assay type: functional; settings: OVCAR-4, 48 h, read-out: GI; in short: as §1
[11] = system: OVCAR-5; assay: Growth inhibition of human OVCAR5 cells at 10 uM after 48 hrs by sulforhodamine B assay; assay type: functional; settings: OVCAR-5, 48 h, read-out: GI; in short: as §1
[12] = system: OVCAR-3; assay: Growth inhibition of human OVCAR3 cells at 10 uM after 48 hrs by sulforhodamine B assay; assay type: functional; settings: OVCAR-3, 48 h, read-out: GI; in short: as §1
[13] = system: MDA-MB-435; assay: Growth inhibition of human MDA-MB-435 cells at 10 uM after 48 hrs by sulforhodamine B assay; assay type: functional; settings: MDA-MB-435, 48 h, read-out: GI; in short: as §1
[14] = system: SK-MEL-2; assay: Growth inhibition of human SK-MEL-2 cells at 10 uM after 48 hrs by sulforhodamine B assay; assay type: functional; settings: SK-MEL-2, 48 h, read-out: GI; in short: as §1
[15] = system: M14; assay: Growth inhibition of human M14 cells at 10 uM after 48 hrs by sulforhodamine B assay; assay type: functional; settings: M14, 48 h, read-out: GI; in short: as §1
[16] = system: SNB-19; assay: Growth inhibition of human SNB19 cells at 10 uM after 48 hrs by sulforhodamine B assay; assay type: functional; settings: SNB-19, 48 h, read-out: GI; in short: as §1
[17] = system: SNB-75; assay: Growth inhibition of human SNB75 cells at 10 uM after 48 hrs by sulforhodamine B assay; assay type: functional; settings: SNB-75, 48 h, read-out: GI; in short: as §1
[18] = system: SF-539; assay: Growth inhibition of human SF539 cells at 10 uM after 48 hrs by sulforhodamine B assay; assay type: functional; settings: SF-539, 48 h, read-out: GI; in short: as §1
[19] = system: SW-620; assay: Growth inhibition of human SW620 cells at 10 uM after 48 hrs by sulforhodamine B assay; assay type: functional; settings: SW-620, 48 h, read-out: GI; in short: as §1
[20] = system: HT-29; assay: Growth inhibition of human HT-29 cells at 10 uM after 48 hrs by sulforhodamine B assay; assay type: functional; settings: HT-29, 48 h, read-out: GI
In short: (§3)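 NCI-60 one-dose primary screen at a single 10 µM concentration. Cells in RPMI 1640 with 5% FBS, preincubated 24 h at 37 °C, 5% CO2. Drug exposure 48 h, then TCA fixation, SRB staining and absorbance at 515 nm. Percent growth calculated against time-zero and untreated control wells, then converted to percent growth inhibition.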

[21] = system: KM12; assay: Growth inhibition of human KM12 cells at 10 uM after 48 hrs by sulforhodamine B assay; assay type: functional; settings: KM12, 48 h, read-out: GI; in short: as §1
[22] = system: HCT-116; assay: Growth inhibition of human HCT116 cells at 10 uM after 48 hrs by sulforhodamine B assay; assay type: functional; settings: HCT-116, 48 h, read-out: GI; in short: as §3
[23] = system: HCT-15; assay: Growth inhibition of human HCT15 cells at 10 uM after 48 hrs by sulforhodamine B assay; assay type: functional; settings: HCT-15, 48 h, read-out: GI; in short: as §3
[24] = system: NCI-H522; assay: Growth inhibition of human NCI-H522 cells at 10 uM after 48 hrs by sulforhodamine B assay; assay type: functional; settings: NCI-H522, 48 h, read-out: GI; in short: as §1
[25] = system: COLO 205; assay: Growth inhibition of human COLO205 cells at 10 uM after 48 hrs by sulforhodamine B assay; assay type: functional; settings: COLO 205, 48 h, read-out: GI; in short: as §2
[26] = system: NCI-H322M; assay: Growth inhibition of human NCI-H322M cells at 10 uM after 48 hrs by sulforhodamine B assay; assay type: functional; settings: read-out: GI; in short: as §1
[27] = system: NCI-H460; assay: Growth inhibition of human NCI-H460 cells at 10 uM after 48 hrs by sulforhodamine B assay; assay type: functional; settings: NCI-H460, 48 h, read-out: GI; in short: as §1
[28] = system: NCI-H226; assay: Growth inhibition of human NCI-H226 cells at 10 uM after 48 hrs by sulforhodamine B assay; assay type: functional; settings: NCI-H226, 48 h, read-out: GI; in short: as §1
[29] = system: NCI-H23; assay: Growth inhibition of human NCI-H23 cells at 10 uM after 48 hrs by sulforhodamine B assay; assay type: functional; settings: NCI-H23, 48 h, read-out: GI; in short: as §1
[30] = system: SR; assay: Growth inhibition of human SR cells at 10 uM after 48 hrs by sulforhodamine B assay; assay type: functional; settings: read-out: GI; in short: as §1
[31] = system: MOLT-4; assay: Growth inhibition of human MOLT4 cells at 10 uM after 48 hrs by sulforhodamine B assay; assay type: functional; settings: MOLT-4, 48 h, read-out: GI; in short: as §1
[32] = system: RPMI-8226; assay: Growth inhibition of human RPMI8226 cells at 10 uM after 48 hrs by sulforhodamine B assay; assay type: functional; settings: RPMI-8226, 48 h, read-out: GI; in short: as §1
[33] = system: CCRF-CEM; assay: Growth inhibition of human CCRF-CEM cells at 10 uM after 48 hrs by sulforhodamine B assay; assay type: functional; settings: read-out: GI; in short: as §2
[34] = system: HL-60(TB); assay: Growth inhibition of human HL-60(TB) cells at 10 uM after 48 hrs by sulforhodamine B assay; assay type: functional; settings: HL-60, 48 h, read-out: GI
In short: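 Single-dose NCI-60 primary screen at 10 µM, 48 h exposure, SRB read-out. Growth percentage of treated versus untreated cells was recorded and given as percent inhibition by subtraction.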

| Compound | bioavailability [1] | inhibition of growth at 10 µM [2] | inhibition of growth at 10 µM [3] | inhibition of growth at 10 µM [4] | inhibition of growth at 10 µM [5] | inhibition of growth at 10 µM [6] | inhibition of growth at 10 µM [7] | inhibition of growth at 10 µM [8] | inhibition of growth at 10 µM [9] | inhibition of growth at 10 µM [10] | inhibition of growth at 10 µM [11] | inhibition of growth at 10 µM [12] | inhibition of growth at 10 µM [13] | inhibition of growth at 10 µM [14] | inhibition of growth at 10 µM [15] | inhibition of growth at 10 µM [16] | inhibition of growth at 10 µM [17] | inhibition of growth at 10 µM [18] | inhibition of growth at 10 µM [19] | inhibition of growth at 10 µM [20] | other results |
| --- | --- | --- | --- | --- | --- | --- | --- | --- | --- | --- | --- | --- | --- | --- | --- | --- | --- | --- | --- | --- | --- |
| NC(=S)NNS(=O)(=O)c1ccc2nc(-c3ccccc3)c(-c3ccccc3)nc2c1 | 81.4% | 42.6% | 13.7% | 6.98% | 2.94% | 1.83% | 5.98% | 2.34% | 11.9% | 16.5% | 4.85% | 1.84% | 11.1% | 7.94% | 4.23% | 14.8% | 25.6% | 21.7% | 3.72% | 30.8% | inhibition of growth at 10 µM [21]: 15.9%; inhibition of growth at 10 µM [22]: 17.8%; inhibition of growth at 10 µM [23]: 29.9%; inhibition of growth at 10 µM [24]: 13.7%; inhibition of growth at 10 µM [25]: 4.83%; inhibition of growth at 10 µM [26]: 2.92%; inhibition of growth at 10 µM [27]: 15.6%; inhibition of growth at 10 µM [28]: 52.9%; inhibition of growth at 10 µM [29]: 11.6%; inhibition of growth at 10 µM [30]: 50%; inhibition of growth at 10 µM [31]: 28.1%; inhibition of growth at 10 µM [32]: 46.4%; inhibition of growth at 10 µM [33]: 35.8%; inhibition of growth at 10 µM [34]: 40.6% |
| CC(=S)NS(=O)(=O)c1ccc2nc(-c3ccccc3)c(-c3ccccc3)nc2c1 | 94.7% | 40.6% | 10.6% | 2.83% | 5.83% | 16.6% | 4.85% | 2.83% | 8.63% | 13.4% | 2.84% | 1.94% | 4.73% | 8.53% | 2.85% | 2.12% | 26.9% | 3.29% | 3.84% | 21.5% | inhibition of growth at 10 µM [21]: 16.8%; inhibition of growth at 10 µM [22]: 14.5%; inhibition of growth at 10 µM [23]: 26.2%; inhibition of growth at 10 µM [24]: 3.73%; inhibition of growth at 10 µM [25]: 4.64%; inhibition of growth at 10 µM [26]: 17.8%; inhibition of growth at 10 µM [27]: 8.63%; inhibition of growth at 10 µM [28]: 53.6%; inhibition of growth at 10 µM [29]: 11.7%; inhibition of growth at 10 µM [30]: 41%; inhibition of growth at 10 µM [31]: 20.5%; inhibition of growth at 10 µM [32]: 39.6%; inhibition of growth at 10 µM [33]: 24.8%; inhibition of growth at 10 µM [34]: 35.3% |
